# Measurements as given in article PMC3297693 (Journal of Medicinal Chemistry, 2012).
# Entries after “also recorded” stand apart in the source; their conditions may differ. Where a name gives a salt, the structure may show the parent alone.
# Columns and labels:
# [1] = test system: full NCI 60 cell panel; assay: NCI 60 five-concentration screen, mean graph midpoint of all cell lines; format: cell-based; conditions: Homo sapiens, 48 h; for GI50: read-out: GI50 MG-MID (mean GI50); for IC (TGI): read-out: TGI MG-MID
# [2] = test system: HT-29 colon cancer cells; assay: Cell cycle distribution by flow cytometry; format: cell-based, Human; conditions: HT-29 cells, 24 h
# Outline: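 HT-29 cells grown in RPMI 1640 with 10% FBS and 2 mM L-glutamine (37 °C, 5% CO2). Test compound was added from a 10 mmol/L DMSO stock (0.01% DMSO final; DMSO-only controls) for 24 h. Cells were fixed in 70% ethanol at −20 °C for ≥12 h, treated with RNase A (10 μg/mL, 37 °C, 30 min) and stained with PI (50 μg/mL). DNA content was read by flow cytometry; one experiment representative of three.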
# [3] = test system: HT-29 colon cancer cells; assay: Cell viability by trypan blue exclusion; format: cell-based, Human; conditions: HT-29 cells, 24 h, 100 or 500 nM tested
# Outline: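 HT-29 cells in RPMI 1640/10% FBS/2 mM L-glutamine were plated at 2×10^4 cells/cm2. They were treated in triplicate for 24 h with 100 or 500 nM test compound (0.01% DMSO final; DMSO-only controls). Viable cells were counted by trypan blue exclusion. Values are means ± s.e.m. of three determinations.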
# [4] = test system: caspase proteases (DEVDase activity); assay: DEVDase; format: cell-based, Human; conditions: HT-29 cells, 500 nM, 48 h
# Outline: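 HT-29 cells in RPMI 1640/10% FBS were exposed to 500 nM test compound for 48 h, with 0.01% DMSO and DMSO-only controls. DEVD-hydrolysing caspase (DEVDase) activity was measured fluorometrically in cell extracts. Values are means ± s.e.m. of four determinations.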
# [5] = test system: HT-29 colon cancer cells; assay: Mitochondrial membrane potential with DiOC6; format: cell-based, Human; conditions: HT-29 cells, 500 nM, 24 h
# Outline: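 After 24 h in 500 nM test compound (0.01% DMSO; DMSO controls), HT-29 cells at 1×10^6 cells/mL were stained with 4 nM DiOC6 for 40 min at 37 °C in the dark. Cells were counterstained with PI at 5 μg/mL to exclude dead cells. Green fluorescence was read by flow cytometry with logarithmic amplification; one experiment representative of three to five.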
# [6] = test system: HT-29 colon cancer cells; assay: Intracellular ROS content with DHE; format: cell-based, Human; conditions: HT-29 cells, 500 nM, 24 h
# Outline: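 HT-29 cells were treated with 500 nM test compound for 24 h (0.01% DMSO; DMSO controls). They were then loaded with 5 μM dihydroethidium (from 10 mM DMSO stock) for 30 min at 37 °C to detect superoxide. Red fluorescence was read by flow cytometry with logarithmic amplification; one experiment representative of three to five.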
# [7] = test system: Bax; assay: Bax expression and translocation by confocal microscopy; format: cell-based, Human; conditions: HT-29 cells, 500 nM, 24 h
# [8] = test system: Akt(Ser473); assay: Kinase phosphorylation by Western blotting: Akt; format: cell-based, Human; conditions: HeLa cells, 1 μM, 3 h
# Outline: (§1)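 HeLa cells in RPMI 1640/10% FBS/2 mM L-glutamine were exposed to 1 μM test compound for 3 h (0.01% DMSO). Lysates were cleared at 15,000 × g for 15 min and boiled 4 min, and 80 μg protein was run on SDS-PAGE. Proteins were blotted to nitrocellulose and probed with antibodies to total and phosphorylated kinase, then a peroxidase anti-rabbit IgG (1 h). Bands were detected by ECL chemiluminescence.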
# [9] = test system: mTOR(Ser2448); assay: Kinase phosphorylation by Western blotting: mTOR; format: cell-based, Human; conditions: HeLa cells, 1 μM, 3 h
# Outline: as §1
# [10] = test system: ERK1/2(Thr202/Tyr204); assay: Kinase phosphorylation by Western blotting: ERK1/2; format: cell-based, Human; conditions: HeLa cells, 1 μM, 3 h
# Outline: as §1
# [11] = test system: JNK(Thr183/Tyr185); assay: Kinase phosphorylation by Western blotting: JNK; format: cell-based, Human; conditions: HeLa cells, 1 μM, 3 h
# Outline: as §1
# [12] = test system: p38MAPK(Thr180/Tyr182); assay: Kinase phosphorylation by Western blotting: p38MAPK; format: cell-based, Human; conditions: HeLa cells, 1 μM, 3 h
# Outline: as §1
# [13] = test system: AMPK(Thr172); assay: Kinase phosphorylation by Western blotting: AMPK; format: cell-based, Human; conditions: HeLa cells, 1 μM, 3 h
# Outline: as §1
# [14] = test system: Renal; assay: NCI 60 five-concentration screen, renal subpanel; format: cell-based; conditions: Homo sapiens, 48 h, read-out: TGI Renal
# [15] = test system: CNS; assay: cells; format: cell-based; conditions: Homo sapiens, 48 h, read-out: TGI CNS
# [16] = test system: Leukemia; assay: cells; format: cell-based; conditions: Homo sapiens, 48 h, read-out: TGI Leukemia
# [17] = molecular target: tubulin (Bos taurus, UniProt Q6B856); assay: Tubulin assembly assay; format: biochemical, Bovine; conditions: 10 μM tubulin, 20 min incubation at 30 °C
# Sequence of tubulin (Q6B856 whole entry): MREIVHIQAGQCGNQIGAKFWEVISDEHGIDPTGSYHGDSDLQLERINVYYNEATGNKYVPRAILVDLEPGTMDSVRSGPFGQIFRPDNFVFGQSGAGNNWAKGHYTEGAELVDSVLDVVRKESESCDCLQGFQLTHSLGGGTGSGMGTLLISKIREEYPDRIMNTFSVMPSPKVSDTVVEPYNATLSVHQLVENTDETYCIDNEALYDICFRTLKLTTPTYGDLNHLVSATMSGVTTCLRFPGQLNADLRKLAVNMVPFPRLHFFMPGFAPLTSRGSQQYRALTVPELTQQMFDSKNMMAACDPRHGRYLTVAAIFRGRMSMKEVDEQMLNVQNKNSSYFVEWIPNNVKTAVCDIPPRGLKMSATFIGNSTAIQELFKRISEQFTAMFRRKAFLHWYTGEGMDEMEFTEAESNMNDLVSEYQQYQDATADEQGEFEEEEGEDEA
# Sequence of tubulin (P81947 whole entry partner): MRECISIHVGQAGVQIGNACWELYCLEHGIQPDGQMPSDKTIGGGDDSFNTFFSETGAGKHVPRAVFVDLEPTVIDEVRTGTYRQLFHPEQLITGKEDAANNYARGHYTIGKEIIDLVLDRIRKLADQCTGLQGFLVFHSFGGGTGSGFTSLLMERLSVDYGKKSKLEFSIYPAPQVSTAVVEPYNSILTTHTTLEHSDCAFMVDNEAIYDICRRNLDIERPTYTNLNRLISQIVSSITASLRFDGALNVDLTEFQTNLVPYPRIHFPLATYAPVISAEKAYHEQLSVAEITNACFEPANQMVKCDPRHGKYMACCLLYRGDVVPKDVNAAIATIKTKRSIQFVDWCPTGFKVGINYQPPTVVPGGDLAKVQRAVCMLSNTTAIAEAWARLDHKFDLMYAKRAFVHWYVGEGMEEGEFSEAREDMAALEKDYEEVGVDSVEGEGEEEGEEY
# [18] = test system: Ovarian; assay: NCI 60 five-concentration screen, ovarian subpanel; format: cell-based; conditions: Homo sapiens, 48 h, read-out: TGI Ovarian
# [19] = test system: NSCLC; assay: NCI 60 five-concentration screen, NSCLC subpanel; format: cell-based; conditions: Homo sapiens, 48 h, read-out: TGI NSCLC
# [20] = test system: Colon; assay: NCI 60 five-concentration screen, colon subpanel; format: cell-based; conditions: Homo sapiens, 48 h, read-out: GI50 Colon
# [21] = test system: Melanoma; assay: NCI 60 five-concentration screen, melanoma subpanel; format: cell-based; conditions: Homo sapiens, 48 h, read-out: TGI Melanoma
# [22] = test system: Prostate; assay: cells; format: cell-based; conditions: Homo sapiens, 48 h, read-out: TGI Prostate
# [23] = test system: Breast; assay: NCI 60 five-concentration screen, breast subpanel; format: cell-based; conditions: Homo sapiens, 48 h, read-out: TGI Breast
smiles,measurement,setting,value
Cc1cn2c(/C=C3/C(=O)Nc4cc(Cl)ccc43)c(C)nc2s1 [Compound 4],GI50,[1],2 µM
same,IC (TGI),[1],51.3 µM
Cc1cn2c(/C=C3/C(=O)Nc4c3ccc3ccccc43)c(C)nc2s1 [Compound 5],IC (TGI),[1],19.9 µM
same,concentration that induced accumulation of cells in the G2/M phase,[2],500 nM
same,concentration that triggered cell death (reduction in cell viability),[3],500 nM
same,activity of effector caspases (DEVDase activity),[4],significantly increased
same,mitochondrial membrane potential (ΔΨm),[5],marked disruption of ΔΨm
same,superoxide formation (intracellular ROS content),[6],marked increase in superoxide formation
same,cellular content of Bax,[7],significant increase in the cellular content of Bax
same,Akt(Ser473) phosphorylation,[8],did not significantly influence
same,mTOR(Ser2448) phosphorylation,[9],did not significantly influence
same,ERK1/2(Thr202/Tyr204) phosphorylation/activation,[10],did not significantly influence
same,JNK(Thr183/Tyr185) phosphorylation/activation,[11],did not significantly influence
same,p38MAPK(Thr180/Tyr182) phosphorylation/activation,[12],did not significantly influence
same,AMPK(Thr172) phosphorylation,[13],did not significantly influence
Cc1nn2c(/C=C3/C(=O)Nc4ccc(F)cc43)c(C)nc2s1 [Compound 7],IC (TGI),[14],91.2 µM
same,GI50,[1],15.1 µM
same,IC (TGI),[1],91.2 µM
Cc1nn2c(/C=C3/C(=O)Nc4c3ccc3ccccc43)c(C)nc2s1 [Compound 9],IC (TGI),[15],4.9 µM
same,GI50,[1],0.5 µM
same,IC (TGI),[1],8.51 µM
Cc1ccc(-c2nc3sc(C)cn3c2/C=C2/C(=O)Nc3cc(C)c(O)cc32)cc1 [Compound 11],IC (TGI),[16],83.2 µM
same,GI50,[1],22.9 µM
same,IC (TGI),[1],83.2 µM
Cc1ccc(-c2nc3sc(C)cn3c2/C=C2/C(=O)N(C)c3ccccc32)cc1 [Compound 12],GI50,[1],16.6 µM
same,IC (TGI),[1],83.2 µM
COc1ccc2c(c1)/C(=C\c1c(-c3ccc(C)cc3)nc3sc(C)cn13)C(=O)N2C [Compound 13],GI50,[1],13.8 µM
COc1ccc2c(c1)/C(=C\c1c(-c3ccc(Cl)cc3)nc3sc(C)nn13)C(=O)N2 [Compound 16],GI50,[1],93.3 µM
Cc1nn2c(/C=C3/C(=O)Nc4ccc(F)cc43)c(-c3ccc(Cl)cc3)nc2s1 [Compound 17],GI50,[1],37.1 µM
same,IC (TGI),[1],93.3 µM
COc1cc(-c2nc3sc(C)cn3c2/C=C2/C(=O)Nc3ccccc32)c(Br)c(OC)c1OC [Compound 24],GI50,[1],28.8 µM
same,IC (TGI),[1],77.6 µM
O=C1Nc2ccccc2/C1=C\c1c(-c2ccccn2)nc2sccn12 [Compound 28],GI50,[1],1.15 µM
same,IC (TGI),[1],50.1 µM
O=C1Nc2ccc(Cl)cc2C1=Cc1c(-c2ccccn2)nc2sccn12 [Compound 29],GI50,[1],0.83 µM
same,Inhibition of tubulin assembly IC50 (μM) ± SD,[17],an IC50 could not be obtained
O=C1Nc2cc(Cl)ccc2C1=Cc1c(-c2ccccn2)nc2sccn12 [Compound 30],GI50,[1],0.18 µM
same,IC (TGI),[1],14.1 µM
COc1ccc2c(c1)/C(=C\c1c(-c3ccccn3)nc3sccn13)C(=O)N2 [Compound 31],IC (TGI),[16],0.58 µM
same,IC (TGI),[1],3.39 µM
same,concentration that induced accumulation of cells in the G2/M phase,[2],100 nM
same,concentration that triggered cell death (reduction in cell viability),[3],100 nM
same,activity of effector caspases (DEVDase activity),[4],significantly increased
same,Akt(Ser473) phosphorylation,[8],strongly reduced; also recorded: selectively and strongly inhibited
same,mTOR(Ser2448) phosphorylation,[9],no significant effect
same,ERK1/2(Thr202/Tyr204) phosphorylation/activation,[10],slightly decreased
same,JNK(Thr183/Tyr185) phosphorylation/activation,[11],slightly decreased
same,p38MAPK(Thr180/Tyr182) phosphorylation/activation,[12],slightly decreased
same,AMPK(Thr172) phosphorylation,[13],only slightly inhibited
COc1nc2sccn2c1/C=C1/C(=O)Nc2ccccc21 [Compound 33],GI50,[1],0.39 µM
same,IC (TGI),[1],22.9 µM
COc1nc2sccn2c1/C=C1/C(=O)Nc2cccc(Cl)c21 [Compound 34],IC (TGI),[1],57.5 µM
COc1nc2sccn2c1/C=C1/C(=O)Nc2ccc(Cl)cc21 [Compound 35],GI50,[1],2.82 µM
same,IC (TGI),[1],55 µM
COc1nc2sccn2c1/C=C1/C(=O)Nc2cc(Cl)ccc21 [Compound 36],GI50,[1],0.44 µM
same,IC (TGI),[1],31.6 µM
COc1nc2sccn2c1C=C1C(=O)Nc2ccc(F)cc21 [Compound 37],IC (TGI),[16],52.5 µM
same,GI50,[1],5.01 µM
same,IC (TGI),[1],52.5 µM
COc1ccc2c(c1)C(=Cc1c(OC)nc3sccn13)C(=O)N2 [Compound 38],GI50,[1],0.07 µM
same,IC (TGI),[1],19.1 µM
same,concentration that induced accumulation of cells in the G2/M phase,[2],100 nM
same,concentration that triggered cell death (reduction in cell viability),[3],100 nM
same,activity of effector caspases (DEVDase activity),[4],significantly increased
same,Akt(Ser473) phosphorylation,[8],strongly reduced; also recorded: selectively and strongly inhibited
same,mTOR(Ser2448) phosphorylation,[9],no significant effect
same,ERK1/2(Thr202/Tyr204) phosphorylation/activation,[10],slightly decreased
same,JNK(Thr183/Tyr185) phosphorylation/activation,[11],slightly decreased
same,p38MAPK(Thr180/Tyr182) phosphorylation/activation,[12],slightly decreased
same,AMPK(Thr172) phosphorylation,[13],only slightly inhibited
COc1ccc2c(c1)C(=Cc1c(OC)nc3sccn13)C(=O)N2C [Compound 39],IC (TGI),[16],4.9 µM
same,GI50,[1],0.54 µM
same,IC (TGI),[1],34.7 µM
COc1nc2sccn2c1/C=C1/C(=O)N(C)c2ccccc21 [Compound 40],IC (TGI),[18],72.4 µM
same,GI50,[1],6.31 µM
same,IC (TGI),[1],72.4 µM
"CC[C@]1(O)C[C@H]2CN(CCc3c([nH]c4ccccc34)[C@@](C(=O)OC)(c3cc4c(cc3OC)N(C=O)[C@H]3[C@@](O)(C(=O)OC)[C@H](OC(C)=O)[C@]5(CC)C=CCN6CC[C@]43[C@@H]65)C2)C1 [Vincristine sulfate, reference compound]",IC (TGI),[16],15.8 µM
same,IC (TGI),[19],15.8 µM
same,GI50,[20],0.1 µM
same,IC (TGI),[15],6.31 µM
same,IC (TGI),[21],7.94 µM
same,IC (TGI),[18],19.9 µM
same,IC (TGI),[14],19.9 µM
same,IC (TGI),[22],6.31 µM
same,IC (TGI),[23],7.94 µM
same,GI50,[1],0.2 µM
same,IC (TGI),[1],10 µM
